The values below come from the array DNA melting data of Ke et al. (doi:10.1101/2024.01.08.574731).

Series [1] can be described thus: melting temperature; fluorescence melt of hairpins on a sequencing array, two-state fit, raised by 9.35 °C to match UV melts. The conditions noted are these: sodium 0.088 M. The essentials: (§1)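 Cy3 signals were normalised both to pre-quench Cy3 and to control constructs. They came from library hairpins carrying annealed Cy3 and quencher oligos on a sequenced MiSeq flow cell, imaged in 50 mM Na-HEPES pH 8.0, 25 mM NaCl, in 2.5 °C steps up to 60 °C. Bootstrapped two-state fits gave melting temperature and folding enthalpy, and four replicates were combined by inverse variance. Fitted temperatures were then raised by 9.35 °C to match UV melts.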

A short description of series [2]: folding enthalpy; higher = less favourable; fluorescence melt of hairpins on a sequencing array, two-state fit. As to conditions: sodium 0.088 M. In a few lines:
as §1

Turning to GATCCTAGTTAGGATC ((((((....)))))), the Tm in series [1] is 51.7 °C. Besides, the folding enthalpy in series [2] is -33.7 kcal/mol.

GATCCTATCAGGATC ((((((...)))))): the Tm in series [1] stood at 57.2 °C. Also, in series [2], the folding enthalpy was -35.7 kcal/mol.

Consider GATCCTATTAGGATC ((((((...)))))), for which, in series [1], the Tm worked out at 53.4 °C. The folding enthalpy in series [2] is -34.6 kcal/mol.

For the sequence GATCCTCACAAGGATC ((((((....)))))), the Tm in series [1] worked out at 53 °C. In series [2], the folding enthalpy is -33.6 kcal/mol.

On to GATCCTCAGGAGGATC ((((((....)))))), for which, in series [1], the Tm was determined as 55.2 °C. Besides, in series [2], the folding enthalpy is -30.9 kcal/mol.

In the case of GATCCTCCAAGGATC ((((((...)))))), in series [1], the Tm came to 53.7 °C. Further, the folding enthalpy in series [2] was -31.8 kcal/mol.

As for GATCCTCCCAAGGATC ((((((....)))))), the Tm in series [1] is 53.1 °C. For the same sequence, in series [2], the folding enthalpy was -43.1 kcal/mol.

On to GATCCTCCCGAGGATC ((((((....)))))), for which, in series [1], the Tm came out at 56.4 °C. Also, the folding enthalpy in series [2] is -36.9 kcal/mol.

For GATCCTCCGGAGGATC ((((((....)))))), the Tm in series [1] stood at 55.1 °C. Besides, the folding enthalpy in series [2] is -29.5 kcal/mol.

Take GATCCTCGTAGGATC ((((((...)))))): in series [1], the Tm was determined as 54.5 °C. Besides, the folding enthalpy in series [2] was -34.2 kcal/mol.

Take GATCCTCTACAGGATC ((((((....)))))): the Tm in series [1] was found to be 51.8 °C. For the same sequence, the folding enthalpy in series [2] was -31.1 kcal/mol.

Take GATCCTCTCCAGGATC ((((((....)))))): in series [1], the Tm turned out to be 50.8 °C. For the same sequence, the folding enthalpy in series [2] was -36.3 kcal/mol.

With GATCCTCTCTAGGATC ((((((....)))))), the Tm in series [1] amounted to 51.6 °C. Besides, in series [2], the folding enthalpy is -38.2 kcal/mol.

GATCCTGAAAGGATC ((((((...)))))): the Tm in series [1] stood at 65.9 °C. Further, the folding enthalpy in series [2] was -38.7 kcal/mol.

For the sequence GATCCTGAAGAGGATC ((((((....)))))), in series [1], the Tm stood at 55.4 °C. The folding enthalpy in series [2] is -36.2 kcal/mol.

For GATCCTGAGAGGATC ((((((...)))))), the Tm in series [1] came out at 50.7 °C. The folding enthalpy in series [2] was -31.1 kcal/mol.

For GATCCTGCAAAGGATC ((((((....)))))), the Tm in series [1] came out at 61.3 °C. In addition, in series [2], the folding enthalpy was -34.6 kcal/mol.

GATCCTGCGAAGGATC ((((((....)))))): the Tm in series [1] worked out at 59.5 °C. In series [2], the folding enthalpy was -42.6 kcal/mol.

For GATCCTGCGGAGGATC ((((((....)))))), the Tm in series [1] is 50.3 °C. Moreover, the folding enthalpy in series [2] was -37.1 kcal/mol.

On to GATCCTGGAAAGGATC ((((((....)))))), for which the Tm in series [1] was found to be 59.5 °C. Moreover, the folding enthalpy in series [2] was -35.6 kcal/mol.

Turning to GATCCTGGACAGGATC ((((((....)))))), the Tm in series [1] worked out at 57.5 °C. Moreover, in series [2], the folding enthalpy was -36.4 kcal/mol.

In the case of GATCCTGTAAGGATC ((((((...)))))), the Tm in series [1] amounted to 62 °C. Further, the folding enthalpy in series [2] is -37 kcal/mol.

For GATCCTGTATAGGATC ((((((....)))))), in series [1], the Tm came to 59 °C. The folding enthalpy in series [2] was -41.6 kcal/mol.

For the sequence GATCCTGTCGAGGATC ((((((....)))))), in series [1], the Tm was determined as 57.2 °C. Further, the folding enthalpy in series [2] was -36.3 kcal/mol.

For GATCCTGTGTAGGATC ((((((....)))))), the Tm in series [1] was 52.3 °C. For the same sequence, in series [2], the folding enthalpy is -31.5 kcal/mol.

Take GATCCTGTTGAGGATC ((((((....)))))): the Tm in series [1] stood at 53.2 °C. In addition, in series [2], the folding enthalpy was -33.9 kcal/mol.

On to GATCCTTAGAGGATC ((((((...)))))), for which, in series [1], the Tm was 50 °C. In addition, the folding enthalpy in series [2] is -28.3 kcal/mol.

As to GATCCTTATAAGGATC ((((((....)))))), the Tm in series [1] was 53.9 °C. Further, the folding enthalpy in series [2] was -36 kcal/mol.

Regarding GATCCTTATAGGATC ((((((...)))))), the Tm in series [1] turned out to be 57.4 °C. Moreover, the folding enthalpy in series [2] was -32.5 kcal/mol.

Regarding GATCCTTCAAAGGATC ((((((....)))))), in series [1], the Tm was found to be 52.9 °C. In addition, in series [2], the folding enthalpy was -33.5 kcal/mol.

For GATCCTTCACAGGATC ((((((....)))))), in series [1], the Tm is 51.7 °C. Besides, in series [2], the folding enthalpy was -34.7 kcal/mol.

On to GATCCTTCCAGGATC ((((((...)))))), for which the Tm in series [1] came to 57.2 °C. Also, in series [2], the folding enthalpy was -35.2 kcal/mol.

As for GATCCTTCCTAGGATC ((((((....)))))), the Tm in series [1] was found to be 52.1 °C. In addition, the folding enthalpy in series [2] was -44.7 kcal/mol.

Turning to GATCCTTCGCAGGATC ((((((....)))))), the Tm in series [1] worked out at 51.2 °C. In series [2], the folding enthalpy was -37.3 kcal/mol.

With GATCCTTCGTAGGATC ((((((....)))))), in series [1], the Tm came out at 53 °C. For the same sequence, the folding enthalpy in series [2] was -33.7 kcal/mol.

With GATCCTTCTCAGGATC ((((((....)))))), in series [1], the Tm amounted to 50.9 °C. Moreover, in series [2], the folding enthalpy is -45 kcal/mol.

For GATCCTTGATAGGATC ((((((....)))))), in series [1], the Tm came to 50.5 °C. The folding enthalpy in series [2] was -35.4 kcal/mol.

For GATCCTTGCAGGATC ((((((...)))))), the Tm in series [1] stood at 57.9 °C. Also, the folding enthalpy in series [2] was -33.7 kcal/mol.
